Non-standard residues stand in square brackets, D forms with d. Residues, ends and D or L forms follow the SMILES beside them. *: point of attachment. X7 = CC(=O)N(C(=O)/C=C/c1ccc(F)cc1)[C@@H](Cc1ccc(F)cc1)C(=O)*; X3 = CC(=O)N(C(=O)/C=C/c1ccccc1)[C@@H](Cc1ccc(F)cc1)C(=O)*; Phe(4-guanidino) = N=C(N)Nc1ccc(C[C@H](N)C(=O)O)cc1; Phe(4-F) = N[C@@H](Cc1ccc(F)cc1)C(=O)O; 1Nal = N[C@@H](Cc1cccc2ccccc12)C(=O)O; 2Nal = N[C@@H](Cc1ccc2ccccc2c1)C(=O)O; Benzoyl(4-Cl) = O=C(c1ccc(Cl)cc1)*; Thiophene3carbonyl = O=C(c1ccsc1)*; Tic = O=C(O)[C@@H]1Cc2ccccc2CN1; X10 = O=C(c1c[nH]c2ccccc12)*; X5 = O=C(c1cc2ccccc2[nH]1)*; Orn = NCCC[C@H](N)C(=O)O; Thz = O=C(O)[C@@H]1CSCN1; X1 = O=C(c1ccoc1)*; βAla = NCCC(=O)O
test system: not listed separately; test: Concentration to stimulate human platelet aggregation; assay type: functional; call rule not given here
In short: (§1)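 Peptides were added alone to gel-filtered human platelets, and aggregation was read by microtiter turbidity. EC₅₀ is the concentration stimulating 50% of maximum aggregation. N is the number of determinations. A peptide is called a partial agonist where maximum aggregation was not reached experimentally.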

| EC50 [nM] | Structure (SMILES) |
| --- | --- |
| 400 | CC(C)C[C@H](NC(=O)[C@H](CC(C)C)NC(=O)[C@H](Cc1ccccc1)NC(=O)[C@@H](N)CO)C(=O)N[C@@H](CCCN=C(N)N)C(N)=O |
| 130 | CC(C)C[C@H](NC(=O)[C@H](CC(C)C)NC(=O)[C@H](Cc1ccc(F)cc1)NC(=O)[C@@H](N)CO)C(=O)N[C@@H](CCCN=C(N)N)C(N)=O |
| 18000 | CC(C)C[C@H](NC(=O)[C@H](CC(C)C)NC(=O)[C@H](Cc1ccc(N)cc1)NC(=O)[C@@H](N)CO)C(=O)N[C@@H](CCCN=C(N)N)C(N)=O |
| > 300000 | CC(C)C[C@H](NC(=O)[C@H](CC(C)C)NC(=O)[C@H](Cc1ccc(NC(=N)N)cc1)NC(=O)[C@@H](N)CO)C(=O)N[C@@H](CCCN=C(N)N)C(N)=O |
| > 300000 | CC(C)C[C@H](NC(=O)[C@H](CC(C)C)NC(=O)[C@H](CCc1ccccc1)NC(=O)[C@@H](N)CO)C(=O)N[C@@H](CCCN=C(N)N)C(N)=O |
| 9270 | CC(C)C[C@H](NC(=O)[C@H](CC(C)C)NC(=O)[C@H](Cc1ccc(I)cc1)NC(=O)[C@@H](N)CO)C(=O)N[C@@H](CCCN=C(N)N)C(N)=O |
| > 300000 | CC(=O)N1CSC[C@H]1C(=O)N[C@@H](Cc1ccccc1)C(=O)N[C@@H](CC(C)C)C(=O)N[C@@H](CC(C)C)C(=O)N[C@@H](CCCN=C(N)N)C(N)=O (Ac-[Thz]FLLR-NH2) |
| 1800 | CC(=O)NCCC(=O)N[C@@H](Cc1ccccc1)C(=O)N[C@@H](CC(C)C)C(=O)N[C@@H](CC(C)C)C(=O)N[C@@H](CCCN=C(N)N)C(N)=O (Ac-[βAla]FLLR-NH2) |
| 160 | CC(C)C[C@H](NC(=O)[C@H](Cc1cccc2ccccc12)NC(=O)[C@H](Cc1ccc(F)cc1)NC(=O)[C@@H](N)CO)C(=O)N[C@@H](CCCN=C(N)N)C(N)=O (H-S[Phe(4-F)][1Nal]LR-NH2) |
| 80 | CC(C)C[C@H](NC(=O)[C@H](Cc1ccc2ccccc2c1)NC(=O)[C@H](Cc1ccc(F)cc1)NC(=O)[C@@H](N)CO)C(=O)N[C@@H](CCCN=C(N)N)C(N)=O (H-S[Phe(4-F)][2Nal]LR-NH2) |
| 100 | CC(C)C[C@H](NC(=O)[C@H](Cc1ccc(F)cc1)NC(=O)[C@H](Cc1ccc(F)cc1)NC(=O)[C@@H](N)CO)C(=O)N[C@@H](CCCN=C(N)N)C(N)=O (H-S[Phe(4-F)][Phe(4-F)]LR-NH2) |
| 40 | CC(C)C[C@H](NC(=O)[C@H](Cc1ccc(NC(=N)N)cc1)NC(=O)[C@H](Cc1ccc(F)cc1)NC(=O)[C@@H](N)CO)C(=O)N[C@@H](CCCN=C(N)N)C(N)=O (H-S[Phe(4-F)][Phe(4-guanidino)]LR-NH2) |
| 470 | CC(C)C[C@H](NC(=O)[C@@H]1Cc2ccccc2CN1C(=O)[C@H](Cc1ccc(F)cc1)NC(=O)[C@@H](N)CO)C(=O)N[C@@H](CCCN=C(N)N)C(N)=O (H-S[Phe(4-F)][Tic]LR-NH2) |
| 46000 | CC(C)C[C@H](NC(=O)[C@H](CC(C)C)NC(=O)[C@H](Cc1ccccc1)NC(=O)[C@@H]1CSCN1)C(=O)N[C@@H](CCCN=C(N)N)C(N)=O (H-[Thz]FLLR-NH2) |

target: T1, Proteinase-activated receptor 1 (Homo sapiens, UniProt P25116)
T1 sequence (P25116 whole entry): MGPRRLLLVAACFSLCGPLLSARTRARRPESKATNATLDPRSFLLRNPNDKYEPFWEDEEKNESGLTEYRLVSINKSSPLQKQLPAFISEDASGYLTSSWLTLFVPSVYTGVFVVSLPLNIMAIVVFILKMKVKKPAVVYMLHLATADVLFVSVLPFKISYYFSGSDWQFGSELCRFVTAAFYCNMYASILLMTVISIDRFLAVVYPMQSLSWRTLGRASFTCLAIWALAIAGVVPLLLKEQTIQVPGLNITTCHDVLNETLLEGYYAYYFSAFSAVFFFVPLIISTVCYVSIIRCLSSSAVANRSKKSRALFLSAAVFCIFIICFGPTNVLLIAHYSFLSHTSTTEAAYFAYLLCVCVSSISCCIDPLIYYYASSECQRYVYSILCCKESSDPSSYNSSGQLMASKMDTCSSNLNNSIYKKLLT

| IC50 [nM] | Structure (SMILES) |
| --- | --- |
| 24 | C/C=C/C=C/CC(=O)N(C(C)=O)[C@@H](Cc1ccc(F)cc1)C(=O)N[C@@H](Cc1ccc(NC(=N)N)cc1)C(=O)N[C@@H](CC(C)C)C(=O)N[C@@H](CCCN=C(N)N)C(N)=O |
| 24 | CC(C)C[C@H](NC(=O)[C@H](Cc1ccc(NC(=N)N)cc1)NC(=O)[C@H](Cc1ccc(F)cc1)NC(=O)c1ccsc1)C(=O)N[C@@H](CCCN=C(N)N)C(N)=O (Thiophene3carbonyl-[Phe(4-F)][Phe(4-guanidino)]LR-NH2) |
| 29 | CC(C)C[C@H](NC(=O)[C@H](Cc1ccc(NC(=N)N)cc1)NC(=O)[C@H](Cc1ccc(F)cc1)NC(=O)c1ccoc1)C(=O)N[C@@H](CCCN=C(N)N)C(N)=O (X1-[Phe(4-F)][Phe(4-guanidino)]LR-NH2) |
| 6.6 | CC(=O)N(C(=O)/C=C/c1ccccc1)[C@@H](Cc1ccc(F)cc1)C(=O)N[C@@H](Cc1ccc(NC(=N)N)cc1)C(=O)N[C@@H](CC(C)C)C(=O)N[C@@H](CCCN=C(N)N)C(=O)N[C@@H](CCCN)C(N)=O (X3-[Phe(4-guanidino)]LR[Orn]-NH2) |
| 24 | CC(C)C[C@H](NC(=O)[C@H](Cc1ccc(NC(=N)N)cc1)NC(=O)[C@H](Cc1ccc(F)cc1)NC(=O)c1cc2ccccc2[nH]1)C(=O)N[C@@H](CCCN=C(N)N)C(N)=O (X5-[Phe(4-F)][Phe(4-guanidino)]LR-NH2) |
| 19 | CC(=O)N(C(=O)/C=C/c1ccc(F)cc1)[C@@H](Cc1ccc(F)cc1)C(=O)N[C@@H](Cc1ccc(NC(=N)N)cc1)C(=O)N[C@@H](CC(C)C)C(=O)N[C@@H](CCCN=C(N)N)C(=O)N[C@@H](CCCN=C(N)N)C(N)=O (X7-[Phe(4-guanidino)]LRR-NH2) |
| 19 | CC(C)C[C@H](NC(=O)[C@H](Cc1ccc(NC(=N)N)cc1)NC(=O)[C@H](Cc1ccc(F)cc1)NC(=O)c1c[nH]c2ccccc12)C(=O)N[C@@H](CCCN=C(N)N)C(N)=O (X10-[Phe(4-F)][Phe(4-guanidino)]LR-NH2) |
| 20 | CC(=O)N(C(=O)/C=C/c1ccc(F)cc1)[C@@H](Cc1ccc(F)cc1)C(=O)N[C@@H](Cc1ccc(NC(=N)N)cc1)C(=O)N[C@@H](CC(C)C)C(=O)N[C@@H](CCCN=C(N)N)C(N)=O (stereo in doubt; 43) |
| 34 | CC(=O)N(C(=O)/C=C/c1ccc(C)cc1)[C@@H](Cc1ccc(F)cc1)C(=O)N[C@@H](Cc1ccc(NC(=N)N)cc1)C(=O)N[C@@H](CC(C)C)C(=O)N[C@@H](CCCN=C(N)N)C(N)=O (stereo in doubt; 45) |
| 23 | CC(=O)N(C(=O)/C=C/c1ccc(F)cc1)[C@@H](Cc1ccc(F)cc1)C(=O)N[C@@H](Cc1ccc(NC(=N)N)cc1)C(=O)N[C@@H](CC(C)C)C(=O)N[C@@H](CCCN=C(N)N)C(N)=O (stereo in doubt; 62) |
| 43 | CC(=O)N(C(=O)/C=C/c1ccc(C)cc1)[C@@H](Cc1ccc(F)cc1)C(=O)N[C@@H](Cc1ccc(NC(=N)N)cc1)C(=O)N[C@@H](CC(C)C)C(=O)N[C@@H](CCCN=C(N)N)C(N)=O (stereo in doubt; 63) |
| 26 | CC(C)C[C@H](NC(=O)[C@H](Cc1ccc(NC(=N)N)cc1)NC(=O)[C@H](Cc1ccc(F)cc1)NC(=O)c1ccc(Cl)cc1)C(=O)N[C@@H](CCCN=C(N)N)C(N)=O ({Benzoyl(4-Cl)}-[Phe(4-F)][Phe(4-guanidino)]LR-NH2) |

target: T1, Proteinase-activated receptor 1; test: Effective concentration of compound for stimulation of 50% maximum platelet aggregation; PA=not experimentally achieved; assay type: functional; in short: as §1

| EC50 | Structure (SMILES) |
| --- | --- |
| Not Active | CC(C)C[C@H](NC(=O)[C@H](Cc1ccc(NC(=N)N)cc1)NC(=O)[C@H](Cc1ccc(F)cc1)NC(=O)c1ccsc1)C(=O)N[C@@H](CCCN=C(N)N)C(N)=O (Thiophene3carbonyl-[Phe(4-F)][Phe(4-guanidino)]LR-NH2) |

target: T1, Proteinase-activated receptor 1; test: Concentration of compound required to inhibit agonist ([…], at 3 uM) induced platelet aggregation by 50%; PA=not experimentally achieved; assay type: functional
In short: (§2)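 Gel-filtered human platelets in a microtiter turbidity aggregation assay, preincubated with test peptide and then stimulated with SFLLRNP-NH₂ at 3 μM. […] N is the number of determinations.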

| IC50 | Structure (SMILES) |
| --- | --- |
| Not Active | C/C=C/C=C/CC(=O)N(C(C)=O)[C@@H](Cc1ccc(F)cc1)C(=O)N[C@@H](Cc1ccc(NC(=N)N)cc1)C(=O)N[C@@H](CC(C)C)C(=O)N[C@@H](CCCN=C(N)N)C(N)=O |

target: T1, Proteinase-activated receptor 1; test: Concentration of compound required to inhibit agonist ([…], at 3 uM) induced platelet aggregation by 50%;PA=not experimentally achieved; assay type: functional; in short: as §2

| EC50 | Structure (SMILES) |
| --- | --- |
| Not Active | CC(C)C[C@H](NC(=O)[C@H](Cc1ccc(NC(=N)N)cc1)NC(=O)[C@H](Cc1ccc(F)cc1)NC(=O)c1ccoc1)C(=O)N[C@@H](CCCN=C(N)N)C(N)=O (X1-[Phe(4-F)][Phe(4-guanidino)]LR-NH2) |

— ChEMBL document CHEMBL1129588, “Development of potent thrombin receptor antagonist peptides” (J Med Chem, 1996)
